The text below walks through data of paper PMC4885108 (Journal of medicinal chemistry, 2016).

As usually defined, the clearance is the volume of plasma or blood freed of the substance per unit of time. Read a low clearance as inefficient removal. The AUC(0-t) is the area under the concentration-time curve up to a stated or last time point. A lower AUC(0-t) goes with less exposure. In general, MIC refers to the lowest concentration that inhibits growth of the organism.

One data set is described as follows: Fast PK studies. The following applies: mouse, plasma, iv. The format is in vivo. In a few lines:
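Female ICR mice (n = 2 per time point) got one tail-vein iv injection of 5, 10 or 20 mg/kg in 25% DMSO/65% propylene glycol/10% water. Plasma was precipitated with acetonitrile containing internal standard, then run by UPLC-UV or MRM against 0–50 μg/mL calibration curves. AUC and CL came from noncompartmental analysis.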

Data set [1] has as its system red blood cells. The data set is described as follows: Hemolysis assay. The format is cell-based, human. The following applies: at 64 μg/mL, Triton-X as positive control.
The subject of the next data set is S. aureus. The data set is described as follows: MBC determination, three strains of S. aureus together. The format is cell-based.
Another data set concerns MRSA NRS70. The data set is described as follows: Mouse neutropenic thigh infection model. The class given is in vivo. Conditions: thighs harvested at 24 h.
The subject of another data set is S. aureus strains. The data set is described as follows: MIC, all S. aureus strains tested. The format is cell-based. Conditions: Staphylococcus aureus, read-out: MIC for all S. aureus strains tested. In outline:
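CLSI broth microdilution: 2-fold serial compound dilutions in cation-adjusted Mueller–Hinton broth, set up in triplicate. Inoculum 5 × 10^5 CFU/mL.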

A further data set in a line: Full PK study. The format is in vivo, mouse. Conditions: 10 mg/kg.
The nature of data set [2]: Compound levels in plasma and uninfected thighs in the neutropenic thigh model. The class given is in vivo, mouse. Conditions: for levels in plasma / levels in the thighs (uninfected): 24 h after infection (7 h after the last dose).
In a further data set the test system is E. faecalis 99. The following applies: vancomycin-resistant clinical isolate; ref 22 (Bouley et al.); cited from earlier work.
Another data set deals with E. faecalis ATCC 29212. The following applies: quality control strain; ref 22 (Bouley et al.); cited from earlier work.
In data set [3] the test system is red blood cells. Conditions: at 64 μg/mL; ref 22 (Bouley et al.); cited from earlier work.
Another data set concerns S. pyogenes ATCC 49399. Conditions: ref 22 (Bouley et al.); cited from earlier work.
Data set [4] deals with B. licheniformis ATCC 12759. Conditions: ref 22 (Bouley et al.); cited from earlier work.
The next data set concerns B. cereus ATCC 13061. Conditions: ref 22 (Bouley et al.); cited from earlier work.
A further data set deals with S. oralis ATCC 9811. The following applies: ref 22 (Bouley et al.); cited from earlier work.
Where [5] appears, read: 10 mg/kg, fast PK AUC0–last, mice, single iv dose 10 mg/kg.
The mark [6] stands for this setting: 20 mg/kg subcutaneously every 8 h.

Read-outs that look alike come from different tables or passages of the source.

With `CC(=O)Nc1cccc(-n2c(/C=C/c3ccc(C#N)cc3)nc3ccccc3c2=O)c1` [Compound 52, (E)-3-(3-Acetamidophenyl)-2-(4-cyanostyryl)quinazolin-4(3H)-one], the clearance at 8 h in the data set “Fast PK studies” (5 mg/kg) was found to be 131 mL/min/kg.
As for `CC(=O)Nc1cccc(-n2c(/C=C/c3ccc(F)cc3)nc3ccccc3c2=O)c1` [Compound 42, (E)-3-(3-Acetamidophenyl)-2-(4-fluorostyryl)quinazolin-4(3H)-one], the clearance in “Fast PK studies” (10 mg/kg) amounted to 88 mL/min/kg. This molecule also showed an AUC(0-t) in the data set “Fast PK studies” (setting [5]) of 4730 ng·h/mL.
For the molecule `O=C(O)c1cccc(-n2c(/C=C/c3ccc(F)cc3)nc3ccccc3c2=O)c1` [Compound 30, (E)-3-(3-Carboxyphenyl)-2-(4-fluorostyryl)quinazolin-4(3H)-one], the clearance at 8 h in the data set “Fast PK studies” (20 mg/kg) was 7.8 mL/min/kg.
On to `N#Cc1ccc(/C=C/c2nc3ccccc3c(=O)n2-c2cccc(O)c2)cc1` [Compound 15, (E)-3-(3-Hydroxyphenyl)-2-(4-cyanostyryl)quinazolin-4(3H)-one], for which, in the data set “Fast PK studies” (5 mg/kg), the exposure AUC(0-t) was 450 ng·h/mL and the clearance at 8 h was 186 mL/min/kg.
In the data set “Fast PK studies” (5 mg/kg), `O=c1c2ccccc2nc(/C=C/c2ccc(F)cc2)n1-c1cccc(O)c1` [Compound 5, (E)-3-(3-Hydroxyphenyl)-2-(4-fluorostyryl)quinazolin-4(3H)-one] yielded a clearance of 11 mL/min/kg and a clearance at 8 h of 10.7 mL/min/kg. Besides, the hemolysis entry with red blood cells [1] is “no significant hemolytic activity”.
`N#Cc1ccc(/C=C/c2nc3ccccc3c(=O)n2-c2cccc(N)c2)cc1` [Compound 50, (E)-3-(3-Aminophenyl)-2-(4-cyanostyryl)quinazolin-4(3H)-one] showed a clearance at 8 h in “Fast PK studies” (10 mg/kg) of 25 mL/min/kg. In addition, the hemolysis result in the data set with red blood cells [1] is reported as “some hemolysis”.
In the case of `C#Cc1ccc(/C=C/c2nc3ccccc3c(=O)n2-c2cccc(C(=O)O)c2)cc1` [Compound 27, (E)-3-(3-Carboxyphenyl)-2-(4-ethynylstyryl)quinazolin-4(3H)-one], the clearance in “Fast PK studies” (10 mg/kg) is 6.4 mL/min/kg. For the same molecule, in the data set on S. aureus, the “fold difference between MIC and MBC” value was > 4 fold. The “lowering of the bacterial load compared to the negative control” value (from here on “lowering … compared to the negative control”) in the data set on MRSA NRS70 (setting [6]) is “statistically significant lowering of the bacterial load”. Further, the MIC in the data set with S. aureus strains is ≤ 0.5 µg/mL. In “Full PK study” (ICR, mouse, plasma, iv), this molecule showed an AUC(0-t) of 25700 ng·h/mL and a clearance of 6.4 mL/min/kg. Besides, the “volume of distribution (Vd), fold higher than compound 2” value in the data set “Full PK study” (mice, iv) is 10 fold. The “Cmax after po administration, fold higher than compound 2” value in “Full PK study” (mice, po) turned out to be 2 fold. In addition, in [2] (20 mg/kg sc every 8 h), the levels in plasma amounted to 2430 ± 1640 ng/mL and the “levels in the thighs (uninfected)” value came to 220 ± 170 ng/mL. The “levels in thighs, fold higher than compound 2” value in [2] (24 h after infection, 20 mg/kg sc every 8 h) was 9 fold.
For `CC(=O)NC[C@H]1CN(c2ccc(N3CCOCC3)c(F)c2)C(=O)O1` [linezolid, reference compound], the “lowering … compared to the negative control” value with MRSA NRS70 (10 mg/kg subcutaneously every 8 h) is listed as “statistically significant lowering of the bacterial load”. Moreover, in data set [2] (10 mg/kg sc every 8 h), the levels in plasma result is reported as “not quantifiable” and the “levels in the thighs (uninfected)” value was “not quantifiable”.
As for `N#Cc1ccc(/C=C/c2nc3ccccc3c(=O)n2-c2cccc(C(=O)O)c2)cc1` [Compound 2, (E)-3-(3-Carboxyphenyl)-2-(4-cyanostyryl)quinazolin-4(3H)-one], the “fold difference between MIC and MBC” value with S. aureus is reported as > 4 fold. In addition, in the data set on E. faecalis 99, the “MIC E. faecalis 99” value is >128 µg/mL. For the same molecule, the “MIC E. faecalis ATCC 29212” value in the data set with E. faecalis ATCC 29212 was >128 µg/mL. In the data set on red blood cells [3], the hemolysis is recorded as <1%. Besides, the “lowering … compared to the negative control” value in the data set with MRSA NRS70 (setting [6]) was “not able to achieve statistically significant efficacy”. For the same molecule, the “MIC S. pyogenes ATCC 49399” value with S. pyogenes ATCC 49399 is >128 µg/mL. Besides, the “MIC B. licheniformis ATCC 12759” value in data set [4] is >128 µg/mL. In addition, in the data set on B. cereus ATCC 13061, the “MIC B. cereus ATCC 13061” value is >128 µg/mL. In addition, in data set [2] (20 mg/kg sc every 8 h), the levels in plasma was determined as 1130 ± 1070 ng/mL and the “levels in the thighs (uninfected)” value stood at 24 ± 23 ng/mL. The “MIC S. oralis ATCC 9811” value with S. oralis ATCC 9811 was >128 µg/mL.
`CC(=O)NCc1cccc(-n2c(/C=C/c3ccc(C#N)cc3)nc3ccccc3c2=O)c1` [Compound 53, (E)-3-(3-(Acetamidomethyl)phenyl)-2-(4-cyanostyryl)-quinazolin-4(3H)-one] returned a clearance at 8 h in the data set “Fast PK studies” (10 mg/kg) of 35 mL/min/kg.
In turn, `N#Cc1ccc(/C=C/c2nc3ccccc3c(=O)n2-c2cccc(C(=O)NCCO)c2)cc1` [Compound 57, (E)-3-(3-(2-Hydroxyethyl)carbomylphenyl)-2-(4-cyanostyryl)quinazolin-4(3H)-one] registered a clearance at 8 h in “Fast PK studies” (10 mg/kg) of 29 mL/min/kg.
Take `CS(=O)(=O)Nc1cccc(-n2c(/C=C/c3ccc(F)cc3)nc3ccccc3c2=O)c1` [Compound 43, (E)-3-(3-Methylsulfonamidophenyl)-2-(4-fluorostyryl)-quinazolin-4(3H)-one]: in the data set “Fast PK studies” (10 mg/kg), the clearance came out at 28 mL/min/kg. In addition, in “Fast PK studies” (setting [5]), the AUC(0-t) is 13700 ng·h/mL.
In turn, `CS(=O)(=O)Nc1cccc(-n2c(/C=C/c3ccc(C#N)cc3)nc3ccccc3c2=O)c1` [Compound 54, (E)-3-(3-Methylsulfonamidophenyl)-2-(4-cyanostyryl)-quinazolin-4(3H)-one] had a clearance at 8 h in the data set “Fast PK studies” (5 mg/kg) of 162 mL/min/kg.
